The text below walks through data of ChEMBL document CHEMBL1177875, “Antitumor activity of (-)-alpha-bisabolol-based thiosemicarbazones against human tumor cell lines” (2010).

Common to all, as to format: functional
The nature of test [1]: Cytotoxicity against human PCO3 cells by sulforhodamine B assay. The following applies: for CC50: read-out: LC50 (the source's name). Put shortly:
(§1)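 Growth of the human tumor cell line was read colorimetrically with sulforhodamine B, following the NCI standard protocol, with doxorubicin as positive control. Compounds were tested at four concentrations in 10-fold dilutions (0.25 to 250). Dose-response curves gave GI50 (the concentration for 50% growth inhibition), TGI (total growth inhibition) and LC50 (50% cell death).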
For orientation: Sulforhodamine B stains cellular protein and so reports cell mass.

Test [2] has as its system UACC-62. Briefly: Cytotoxicity against human UACC62 cells by sulforhodamine B assay. Put shortly:
as §1

A short description of test [3]: Cytotoxicity against human NCI/ADR cells by sulforhodamine B assay. The following applies: NCI/ADR-RES; for CC50: read-out: LC50 (the source's name). Put shortly: as §1
For test [4], the system named is MCF7. Briefly: Cytotoxicity against human MCF7 cells by sulforhodamine B assay. The following applies: for CC50: read-out: LC50 (the source's name). A digest of the protocol: as §1
The test system of test [5] is OVCAR-3. Briefly: Cytotoxicity against human OVCAR-3 cells by sulforhodamine B assay. The following applies: for CC50: read-out: LC50 (the source's name). Put shortly:
as §1

Test [6] relates to K562. The test is described as follows: Cytotoxicity against human K562 cells by sulforhodamine B assay. The settings on record: for CC50: read-out: LC50 (the source's name). Put shortly: as §1
In test [7] the test system is NCI-H460. The test is described as follows: Cytotoxicity against human NCI-H460 cells by sulforhodamine B assay. The settings on record: for CC50: read-out: LC50 (the source's name). A digest of the protocol: as §1
The test system of test [8] is HT-29. The test is described as follows: Cytotoxicity against human HT-29 cells by sulforhodamine B assay. The settings on record: for CC50: read-out: LC50 (the source's name). A digest of the protocol: as §1

The term GI50 denotes the concentration giving 50% growth inhibition. As usually defined, the TGI is the concentration giving total growth inhibition. Lower therefore signals greater sensitivity of the cells. As for `CC1=CC[C@@H]([C@@](C)(O)CCCC(C)(C)NC(=S)N/N=C\c2ccc(N(C)C)cc2)CC1`, the 50% growth inhibitory concentration (GI50) in test [1] is 13.7 µM; in test [2] it was greater than 100 µM; in test [3] it was 25.2 µM; in test [4] it was 14 µM; in test [5] it was 3.6 µM; in test [6] it was 0.08 µM. Also, the concentration for 50% growth inhibition (GI50) in test [7] was determined as 19.6 µM; in test [8], 27.7 µM. Besides, the total growth inhibition concentration (TGI) is greater than 100 µM in test [1]; greater than 100 µM in test [2]; greater than 100 µM in test [3]; greater than 100 µM in test [4]; greater than 100 µM in test [5]; 42 µM in test [6]. For the same compound, the TGI in test [7] and in test [8] was greater than 100 µM in each case. Further, the CC50 in test [1], in test [3], in test [4], in test [5], in test [6] and in test [7] was greater than 100 µM throughout. Also, the CC50 in test [8] is greater than 100 µM. For the same compound, the LC50 (50% cell kill) in test [2] was greater than 100 µM.

Turning to `CC1=CC[C@@H]([C@@](C)(O)CCCC(C)(C)NC(=S)N/N=C\c2ccccc2)CC1`, the GI50 in test [1] stood at 8.47 µM; in test [2] it was 12.7 µM; in test [3], 6.97 µM; in test [4], 7.72 µM; in test [5], 6.97 µM; in test [6], 0.13 µM. In addition, the GI50 in test [7] stood at 38.4 µM; in test [8], 9.96 µM. Moreover, the TGI in test [1] was 36.2 µM; in test [2] it was 43.8 µM; in test [3], 23.8 µM; in test [4], 28.7 µM; in test [5] it was 12.9 µM; in test [6], 20.9 µM. For the same compound, the results for the concentration for total growth inhibition (TGI) in test [7] and in test [8] were greater than 100 µM and 36.5 µM, respectively. In addition, the CC50 is greater than 100 µM in test [1]; 59.9 µM in test [3]; 60.4 µM in test [4]; 43.6 µM in test [5]; greater than 100 µM in test [6]; greater than 100 µM in test [7]. Also, the CC50 in test [8] is 57.4 µM. In addition, the LC50 (50% cell kill) in test [2] is 48.4 µM.

On to `CC1=CC[C@@H]([C@@](C)(O)CCCC(C)(C)NC(=S)N/N=C\c2ccc(C)cc2)CC1`, for which the GI50 in test [1] came to 6.75 µM; in test [2], 11.6 µM; in test [3] it was 6.51 µM; in test [4], 7.23 µM; in test [5], 6.02 µM; in test [6], 0.14 µM. Also, the concentration for 50% growth inhibition (GI50) is 10.1 µM in test [7] and 10.4 µM in test [8]. In addition, the concentration for total growth inhibition (TGI) in test [1] is 45.7 µM; in test [2], 39 µM; in test [3], 30.5 µM; in test [4], greater than 100 µM; in test [5] it was 11.8 µM; in test [6], 7.95 µM. The values for the TGI in test [7] and in test [8] were greater than 100 µM and 80.4 µM, respectively. The CC50 in test [1] is greater than 100 µM; in test [3], greater than 100 µM; in test [4], greater than 100 µM; in test [5], 45.3 µM; in test [6], greater than 100 µM; in test [7] it was greater than 100 µM. Further, the CC50 in test [8] is greater than 100 µM. Also, the LC50 (50% cell kill) in test [2] worked out at 52.3 µM.

For `COc1ccc(/C=N\NC(=S)NC(C)(C)CCC[C@](C)(O)[C@@H]2CC=C(C)CC2)cc1`, the GI50 in test [1] was found to be 7.66 µM; in test [2], 7.42 µM; in test [3] it was 6.73 µM; in test [4], 6.5 µM; in test [5], 6.5 µM; in test [6], 0.22 µM. Also, the GI50 turned out to be 5.1 µM in test [7] and 7.42 µM in test [8]. The TGI in test [1] was 76 µM; in test [2] it was 22.1 µM; in test [3] it was 57 µM; in test [4], 94.9 µM; in test [5] it was 15.8 µM; in test [6], 34.9 µM. Moreover, the figures for the total growth inhibition concentration (TGI) in test [7] and in test [8] were greater than 100 µM and 35.1 µM, respectively. The CC50 in test [1] is greater than 100 µM; in test [3], greater than 100 µM; in test [4], greater than 100 µM; in test [5], 46.2 µM; in test [6], greater than 100 µM; in test [7], greater than 100 µM. For the same compound, the CC50 in test [8] is greater than 100 µM. This compound gave an LC50 (50% cell kill) in test [2] of 48.5 µM.

Regarding `CC1=CC[C@@H]([C@@](C)(O)CCCC(C)(C)NC(=S)N/N=C\c2ccc(O)cc2)CC1`, the GI50 in test [1] was 6.23 µM; in test [2] it was 8.87 µM; in test [4], 6.23 µM; in test [5] it was 6.23 µM; in test [6] it was 0.6 µM; in test [7], 1.46 µM. In test [8], this compound had a concentration for 50% growth inhibition (GI50) of 8.15 µM. In addition, the total growth inhibition concentration (TGI) in test [1] was determined as 13.9 µM; in test [2], 40.1 µM; in test [4], 21.2 µM; in test [5], 17.4 µM; in test [6] it was 31.1 µM; in test [7] it was 20.7 µM. This compound also displayed a TGI in test [8] of 31.5 µM. For the same compound, the CC50 was 50.1 µM in test [1]; greater than 100 µM in test [3]; 56.4 µM in test [4]; 54.4 µM in test [5]; greater than 100 µM in test [6]; greater than 100 µM in test [7]. The CC50 in test [8] came to 58.5 µM. In test [2], this compound returned an LC50 (50% cell kill) of 55.6 µM.

Turning to `CC1=CC[C@@H]([C@@](C)(O)CCCC(C)(C)NC(=S)NN)CC1`, the concentration for 50% growth inhibition (GI50) in test [1] is 26.8 µM; in test [2] it was 18.5 µM; in test [3], 0.76 µM; in test [4] it was 15.3 µM; in test [5] it was 17.2 µM; in test [6], 0.02 µM. Also, the GI50 in test [7] was found to be 12.8 µM; in test [8], 49.4 µM. Further, the concentration for total growth inhibition (TGI) in test [1] is greater than 100 µM; in test [2], greater than 100 µM; in test [3], 29 µM; in test [4] it was 84.2 µM; in test [5], greater than 100 µM; in test [6] it was 0.38 µM. Also, the TGI is 84 µM in test [7] and greater than 100 µM in test [8]. Further, the CC50 was greater than 100 µM in test [1]; greater than 100 µM in test [3]; greater than 100 µM in test [4]; greater than 100 µM in test [5]; 9.58 µM in test [6]; greater than 100 µM in test [7]. Further, the CC50 in test [8] is greater than 100 µM. The compound also yielded an LC50 (50% cell kill) in test [2] greater than 100 µM.

Turning to `CC1=CC[C@@H]([C@@](C)(O)CCCC(C)(C)NC(=S)N/N=C\c2cccc([N+](=O)[O-])c2)CC1`, the GI50 in test [1] was 5.6 µM; in test [2], 7.84 µM; in test [3], 6.72 µM; in test [4], 6.72 µM; in test [5] it was 8.51 µM; in test [6], 0.02 µM. The GI50 in test [7] turned out to be 8.29 µM; in test [8], 14.1 µM. Moreover, the TGI in test [1] stood at 20.7 µM; in test [2], 24.7 µM; in test [3] it was 38 µM; in test [4], 18.3 µM; in test [5] it was 40.8 µM; in test [6] it was 0.56 µM. Further, the figures for the concentration for total growth inhibition (TGI) in test [7] and in test [8] were 68.6 µM and 57.1 µM, respectively. In addition, the CC50 was 52.5 µM in test [1]; greater than 100 µM in test [3]; 47.3 µM in test [4]; greater than 100 µM in test [5]; 12.6 µM in test [6]; greater than 100 µM in test [7]. For the same compound, in test [8], the CC50 was greater than 100 µM. The compound also gave an LC50 (50% cell kill) in test [2] of 49.3 µM.

Regarding `CC1=CC[C@@H]([C@@](C)(O)CCCC(C)(C)NC(=S)N/N=C\c2ccc([N+](=O)[O-])cc2)CC1`, the 50% growth inhibitory concentration (GI50) in test [1] came to 18.1 µM; in test [2], 20.8 µM; in test [3] it was 12.8 µM; in test [4] it was 17.7 µM; in test [5] it was 13.4 µM; in test [6], 4.22 µM. For the same compound, the GI50 in test [7] is 10.1 µM; in test [8] it was 12.3 µM. Further, the total growth inhibition concentration (TGI) in test [1] was greater than 100 µM; in test [2], 62.2 µM; in test [3] it was greater than 100 µM; in test [4], greater than 100 µM; in test [5], 88.6 µM; in test [6], 9.56 µM. Further, the values for the total growth inhibition concentration (TGI) in test [7] and in test [8] were greater than 100 µM and 62.8 µM, respectively. Besides, the CC50 is greater than 100 µM in test [1]; greater than 100 µM in test [3]; greater than 100 µM in test [4]; greater than 100 µM in test [5]; 45.5 µM in test [6]; greater than 100 µM in test [7]. In addition, the CC50 in test [8] is greater than 100 µM. The LC50 (50% cell kill) in test [2] is greater than 100 µM.

Consider `CC1=CC[C@@H]([C@@](C)(O)CCCC(C)(C)NC(=S)N/N=C\c2ccccc2[N+](=O)[O-])CC1`, for which the GI50 came to 39.9 µM in test [1]; 6.05 µM in test [2]; 20.4 µM in test [3]; 18.6 µM in test [4]; 7.39 µM in test [5]; 0.19 µM in test [6]. The 50% growth inhibitory concentration (GI50) in test [7] was determined as 20.6 µM; in test [8], 6.94 µM. In addition, the TGI is greater than 100 µM in test [1]; 16.6 µM in test [2]; greater than 100 µM in test [3]; greater than 100 µM in test [4]; 16.2 µM in test [5]; 7.84 µM in test [6]. Further, the figures for the TGI in test [7] and in test [8] were greater than 100 µM and 16.8 µM, respectively. The CC50 in test [1] is greater than 100 µM; in test [3], greater than 100 µM; in test [4], greater than 100 µM; in test [5] it was 41.9 µM; in test [6] it was greater than 100 µM; in test [7], greater than 100 µM. Also, in test [8], the CC50 was 44.4 µM. In test [2], this compound registered an LC50 (50% cell kill) of 49.3 µM.
